Read-outs that look alike come from different tables or passages of the source.

As a reminder, the IC50 is the concentration that inhibits the measured activity by half.

Data set [1] concerns HDAC (HeLa cell nuclear extract). The data set can be described thus: In vitro HDAC inhibition fluorescence assay. In kind it is biochemical, human. The note with it: read-out: HeLa cell nuclear extract IC50, substrate Boc-Lys(acetyl)-AMC, mean of three experiments. The method in brief: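 HeLa nuclear extract preincubated with test compound at several concentrations, 10 min at 37°C. Boc-Lys(acetyl)-AMC then added and incubated 30 min at 37°C. Reaction stopped with developer containing trypsin and trichostatin A. Fluorescence read 20 min later (ex 390/em 460 nm). Inhibition calculated relative to control wells. IC50 obtained by regression of concentration against inhibition ratio.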

Another data set has as its system U937 cells. The experiment in a line: In vitro antiproliferative assay. The note with it: Homo sapiens, U-937, 48 h, read-out: U937 IC50. In kind it is cell-based. Put shortly: (§1)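 Cells kept in RPMI-1640 with 10% FBS at 37°C, 5% CO2. Passaged into plates the day before dosing and grown at least 4 h before test compound was added. Exposure was 48 h, then 0.5% MTT for 4 h. Formazan was dissolved in DMSO for 15 min and absorbance read at 570 nm. Inhibition was taken relative to control wells, and IC50 was obtained by regression of concentration versus inhibition ratio.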

The test system of the next data set is U266 cells. The data set can be described thus: In vitro antiproliferative assay. It is filed as cell-based. The following applies: Homo sapiens, U-266, 48 h, read-out: U266 IC50. The method in brief: as §1
Another data set deals with KG-1 cells. The data set can be described thus: In vitro antiproliferative assay. It is filed as cell-based. The following applies: Homo sapiens, KG-1, 48 h, read-out: KG-1 IC50. The method in brief:
as §1

The subject of a further data set is HeLa cells. The data set can be described thus: In vitro antiproliferative assay. The note with it: Homo sapiens, 48 h, read-out: HeLa IC50. It is filed as cell-based. The method in brief:
as §1

Another data set concerns H7402 cells. The experiment in a line: In vitro antiproliferative assay. It is filed as cell-based. The note with it: Homo sapiens, H7402, 48 h, read-out: H7402 IC50. The method in brief:
as §1

In a further data set the test system is HCT116 cells. The experiment in a line: In vitro antiproliferative assay. It is filed as cell-based. The following applies: Homo sapiens, HCT-116, 48 h, read-out: HCT116 IC50. Put shortly:
as §1

The next data set has as its system U937 xenograft. The experiment in a line: In vivo antitumor assay in U937 xenograft model. Set-up: species or system male athymic nude mice (BALB/c-nu). The method in brief: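 U937 cells were injected subcutaneously into the right flank of male BALB/c-nu mice aged 5–6 weeks. After about 10 days, at roughly 100 mm3, mice were randomized six per group. Dosing was oral, 100 mg/kg daily for 12 days, with controls given an equal volume of PBS. Calipers were used every 3 days, V = ab2/2, and RTV = Vt/V0. Body weight was tracked. Tumors were weighed and organs inspected at necropsy. Analysis used a two-tailed t-test, P<0.05.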

Data set [2] has as its system HDAC (HeLa cell nuclear extract). The following applies: read-out: HeLa cell nuclear extract IC50; HDAC inhibition; ref Zhang et al.[8]; cited from earlier work.
The mark [3] stands for this setting: U937 xenograft mice, 100 mg/kg once a day orally for 12 days.

`COc1cccc(CN[C@H](C(=O)Nc2ccc(C(=O)NO)cc2)c2ccccc2)c1` [Compound 9d, (S)-N-Hydroxy-4-(2-((3-methoxybenzyl)amino)-2-phenylacetamido)benzamide]: the IC50 in [1] is 70 nM; in the data set on U937 cells, 530 nM; in the data set with U266 cells, 980 nM; with KG-1 cells, 900 nM; with HeLa cells, 5400 nM; in the data set with H7402 cells, 3500 nM. The IC50 in the data set on HCT116 cells was found to be 1300 nM. The “Relative increment ratio (T/C)” value with U937 xenograft (U937 xenograft in nude mice, 100 mg/kg once a day orally for 12 days) worked out at 43%. Further, the Body weight loss result in the data set on U937 xenograft (setting [3]) is given as “no significant body weight loss”. Further, in the data set on U937 xenograft (setting [3]), the “Toxic signs in macroscopic analysis of liver and spleen” value is “no evident toxic signs”. In the data set with U937 xenograft (U937 xenograft, 100 mg/kg po, tumor growth curve and final tumor tissue size), the Oral antitumor activity result is reported as “comparable with SAHA”.
As for `O=C(CCCCCCC(=O)Nc1ccccc1)NO` [SAHA, suberoylanilide hydroxamic acid], the IC50 in [2] was 146 nM.

Source of the values: PMC4603714 (Drug Design, Development and Therapy, 2015).
